Measured values taken from ChEMBL document CHEMBL1140872, “Discovery of a potent and selective inhibitor for human carbonyl reductase 1 from propionate scanning applied to the macrolide zearalenone” (Bioorg Med Chem, 2009).

Legend:
[1] = molecular target: T1, Mitogen-activated protein kinase kinase kinase 5 (Homo sapiens) (UniProt Q99683); assay: Binding affinity to human recombinant MAP3K5 expressed in Escherichia coli assessed as thermal shift by differential scanning fluorimetry
T1 sequence (whole entry): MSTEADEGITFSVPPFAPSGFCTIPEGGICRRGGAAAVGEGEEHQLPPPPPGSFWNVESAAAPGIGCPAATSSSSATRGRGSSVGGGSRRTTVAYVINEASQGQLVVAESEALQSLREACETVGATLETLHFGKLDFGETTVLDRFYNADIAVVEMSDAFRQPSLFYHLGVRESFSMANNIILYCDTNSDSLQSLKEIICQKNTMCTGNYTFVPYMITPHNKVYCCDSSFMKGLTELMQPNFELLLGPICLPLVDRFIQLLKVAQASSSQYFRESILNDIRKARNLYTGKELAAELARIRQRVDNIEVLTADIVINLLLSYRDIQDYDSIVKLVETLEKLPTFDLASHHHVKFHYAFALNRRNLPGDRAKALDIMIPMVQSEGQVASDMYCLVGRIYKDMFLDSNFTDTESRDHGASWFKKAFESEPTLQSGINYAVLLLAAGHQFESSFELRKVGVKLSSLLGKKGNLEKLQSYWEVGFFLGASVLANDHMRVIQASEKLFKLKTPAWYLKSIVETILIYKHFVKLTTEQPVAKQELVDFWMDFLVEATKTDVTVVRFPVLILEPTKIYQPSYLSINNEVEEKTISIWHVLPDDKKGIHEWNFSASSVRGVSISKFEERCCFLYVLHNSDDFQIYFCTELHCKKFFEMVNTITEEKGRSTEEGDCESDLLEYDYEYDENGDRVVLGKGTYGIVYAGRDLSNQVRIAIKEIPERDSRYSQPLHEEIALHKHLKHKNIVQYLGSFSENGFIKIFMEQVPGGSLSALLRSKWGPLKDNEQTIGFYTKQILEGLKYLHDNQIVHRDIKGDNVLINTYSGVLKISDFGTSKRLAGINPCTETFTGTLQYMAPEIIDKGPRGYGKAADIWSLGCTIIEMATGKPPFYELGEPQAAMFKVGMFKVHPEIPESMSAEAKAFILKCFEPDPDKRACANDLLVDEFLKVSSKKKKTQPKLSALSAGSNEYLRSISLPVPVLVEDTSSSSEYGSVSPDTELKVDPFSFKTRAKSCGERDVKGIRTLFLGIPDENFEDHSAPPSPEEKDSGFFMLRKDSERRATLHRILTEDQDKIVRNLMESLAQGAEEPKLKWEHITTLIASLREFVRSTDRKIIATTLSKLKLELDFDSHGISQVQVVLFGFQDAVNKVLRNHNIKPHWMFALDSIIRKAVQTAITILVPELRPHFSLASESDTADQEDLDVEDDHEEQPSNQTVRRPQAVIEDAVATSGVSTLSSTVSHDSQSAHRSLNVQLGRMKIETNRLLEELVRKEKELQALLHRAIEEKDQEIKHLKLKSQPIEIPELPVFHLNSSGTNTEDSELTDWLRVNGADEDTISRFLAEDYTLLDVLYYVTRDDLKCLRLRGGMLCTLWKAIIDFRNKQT
Method in brief: (§1)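 Thermal-shift (DSF) binding assay with purified recombinant catalytic domains or proteins carrying an N- or C-terminal His6 tag or GST fusion. Purity was >95% by SDS/PAGE and identity was confirmed by MS. Protein was at 2 µM final in 10 mM HEPES pH 7.5 and 150 mM NaCl. Tm shift is reported, with 2 °C as the threshold for binding.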

[2] = molecular target: STE20-like serine/threonine-protein kinase (Homo sapiens) (UniProt Q9H2G2); assay: Binding affinity to human recombinant SLK expressed in Escherichia coli assessed as thermal shift by differential scanning fluorimetry; method in brief: as §1
[3] = molecular target: Serine/threonine-protein kinase PAK 6 (Homo sapiens) (UniProt Q9NQU5); assay: Binding affinity to human recombinant PAK6 expressed in Escherichia coli assessed as thermal shift by differential scanning fluorimetry; method in brief: as §1
[4] = molecular target: T2, Serine/threonine-protein kinase 3 (Homo sapiens) (UniProt Q13188); assay: Binding affinity to human recombinant STK3 expressed in Escherichia coli assessed as thermal shift by differential scanning fluorimetry; method in brief: as §1
T2 sequence (whole entry): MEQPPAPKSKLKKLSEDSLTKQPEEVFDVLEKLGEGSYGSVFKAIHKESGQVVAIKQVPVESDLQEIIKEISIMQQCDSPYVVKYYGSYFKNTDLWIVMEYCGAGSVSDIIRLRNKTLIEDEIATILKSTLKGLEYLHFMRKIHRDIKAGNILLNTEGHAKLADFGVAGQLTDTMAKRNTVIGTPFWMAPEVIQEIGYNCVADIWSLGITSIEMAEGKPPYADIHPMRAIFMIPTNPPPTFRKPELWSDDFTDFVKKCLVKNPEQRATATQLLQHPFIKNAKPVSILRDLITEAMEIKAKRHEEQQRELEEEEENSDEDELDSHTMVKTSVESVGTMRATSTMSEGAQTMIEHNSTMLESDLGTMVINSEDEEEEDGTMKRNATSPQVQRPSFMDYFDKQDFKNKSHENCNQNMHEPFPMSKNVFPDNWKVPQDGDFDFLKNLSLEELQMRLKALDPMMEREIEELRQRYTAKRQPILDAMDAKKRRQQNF

[5] = molecular target: T3, Carbonyl reductase [NADPH] 1 (Homo sapiens) (UniProt P16152); assay: Binding affinity to human recombinant carbonyl reductase 1 expressed in Escherichia coli assessed as thermal shift by differential scanning fluorimetry in presence of NADP+; method in brief: as §1
T3 sequence (whole entry): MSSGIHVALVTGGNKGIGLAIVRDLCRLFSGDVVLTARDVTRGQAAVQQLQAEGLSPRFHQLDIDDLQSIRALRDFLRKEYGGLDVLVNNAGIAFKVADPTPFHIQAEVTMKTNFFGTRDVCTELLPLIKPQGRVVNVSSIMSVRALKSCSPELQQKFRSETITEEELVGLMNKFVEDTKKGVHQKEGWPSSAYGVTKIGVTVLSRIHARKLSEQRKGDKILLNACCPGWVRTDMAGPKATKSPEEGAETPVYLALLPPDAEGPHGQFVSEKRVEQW

[6] = molecular target: Mitogen-activated protein kinase 6 (Homo sapiens) (UniProt Q16659); assay: Binding affinity to human recombinant MAPK6 expressed in Escherichia coli assessed as thermal shift by differential scanning fluorimetry; method in brief: as §1
[7] = molecular target: Serine/threonine-protein kinase pim-2 (Homo sapiens) (UniProt Q9P1W9); assay: Binding affinity to human recombinant PIM2 expressed in Escherichia coli assessed as thermal shift by differential scanning fluorimetry; method in brief: as §1
[8] = molecular target: Heat shock protein HSP90 (Homo sapiens) (UniProt P07900+P08238)
[9] = molecular target: T3, Carbonyl reductase [NADPH] 1 (Homo sapiens); assay: Binding affinity to human recombinant carbonyl reductase 1 expressed in Escherichia coli assessed as NADPH oxidation at 200 uM relative to isatin
Method in brief: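 Substrate test used 200 nM purified CBR1 and 200 µM NADPH, injected onto compound at 200 µM in 50 mM sodium phosphate pH 6.8 with 1 mM MgCl2. NADPH oxidation was read as the fluorescence decrease at 460 nm (excitation 355 nm). Rate came from linear regression after normalizing to the fluorescence rise on injection. Run in triplicate and expressed as % of the isatin rate.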

Serine/threonine-protein kinase pim-2 (Homo sapiens), sequence (Q9P1W9 whole entry, looked up): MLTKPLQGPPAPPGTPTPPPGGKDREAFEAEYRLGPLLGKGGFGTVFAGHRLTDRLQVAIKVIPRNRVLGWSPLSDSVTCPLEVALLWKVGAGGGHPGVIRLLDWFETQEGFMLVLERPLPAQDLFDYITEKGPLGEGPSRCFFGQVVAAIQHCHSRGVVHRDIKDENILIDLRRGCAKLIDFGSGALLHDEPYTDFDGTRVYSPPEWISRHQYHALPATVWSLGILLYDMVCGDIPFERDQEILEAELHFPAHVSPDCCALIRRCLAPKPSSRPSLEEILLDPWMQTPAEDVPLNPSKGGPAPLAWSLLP
Serine/threonine-protein kinase PAK 6 (Homo sapiens), sequence (Q9NQU5 whole entry, looked up): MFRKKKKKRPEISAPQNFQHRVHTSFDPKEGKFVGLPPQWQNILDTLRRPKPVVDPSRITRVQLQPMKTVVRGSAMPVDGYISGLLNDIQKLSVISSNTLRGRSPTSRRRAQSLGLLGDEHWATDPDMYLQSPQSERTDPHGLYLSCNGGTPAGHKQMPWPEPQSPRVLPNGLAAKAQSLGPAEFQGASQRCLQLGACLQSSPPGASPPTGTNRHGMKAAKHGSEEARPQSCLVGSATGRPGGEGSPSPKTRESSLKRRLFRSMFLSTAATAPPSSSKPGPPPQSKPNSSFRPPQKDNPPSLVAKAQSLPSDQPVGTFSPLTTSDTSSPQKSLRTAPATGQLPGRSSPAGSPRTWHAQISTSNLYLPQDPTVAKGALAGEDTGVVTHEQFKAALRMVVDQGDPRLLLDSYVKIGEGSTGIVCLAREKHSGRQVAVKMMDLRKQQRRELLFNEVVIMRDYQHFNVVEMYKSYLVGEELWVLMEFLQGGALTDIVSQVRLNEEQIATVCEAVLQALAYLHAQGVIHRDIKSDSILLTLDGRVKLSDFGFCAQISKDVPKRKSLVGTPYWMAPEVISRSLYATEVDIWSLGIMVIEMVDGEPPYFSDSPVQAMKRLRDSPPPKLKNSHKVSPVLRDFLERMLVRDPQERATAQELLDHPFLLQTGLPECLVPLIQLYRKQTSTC
STE20-like serine/threonine-protein kinase (Homo sapiens), sequence (Q9H2G2 whole entry, looked up): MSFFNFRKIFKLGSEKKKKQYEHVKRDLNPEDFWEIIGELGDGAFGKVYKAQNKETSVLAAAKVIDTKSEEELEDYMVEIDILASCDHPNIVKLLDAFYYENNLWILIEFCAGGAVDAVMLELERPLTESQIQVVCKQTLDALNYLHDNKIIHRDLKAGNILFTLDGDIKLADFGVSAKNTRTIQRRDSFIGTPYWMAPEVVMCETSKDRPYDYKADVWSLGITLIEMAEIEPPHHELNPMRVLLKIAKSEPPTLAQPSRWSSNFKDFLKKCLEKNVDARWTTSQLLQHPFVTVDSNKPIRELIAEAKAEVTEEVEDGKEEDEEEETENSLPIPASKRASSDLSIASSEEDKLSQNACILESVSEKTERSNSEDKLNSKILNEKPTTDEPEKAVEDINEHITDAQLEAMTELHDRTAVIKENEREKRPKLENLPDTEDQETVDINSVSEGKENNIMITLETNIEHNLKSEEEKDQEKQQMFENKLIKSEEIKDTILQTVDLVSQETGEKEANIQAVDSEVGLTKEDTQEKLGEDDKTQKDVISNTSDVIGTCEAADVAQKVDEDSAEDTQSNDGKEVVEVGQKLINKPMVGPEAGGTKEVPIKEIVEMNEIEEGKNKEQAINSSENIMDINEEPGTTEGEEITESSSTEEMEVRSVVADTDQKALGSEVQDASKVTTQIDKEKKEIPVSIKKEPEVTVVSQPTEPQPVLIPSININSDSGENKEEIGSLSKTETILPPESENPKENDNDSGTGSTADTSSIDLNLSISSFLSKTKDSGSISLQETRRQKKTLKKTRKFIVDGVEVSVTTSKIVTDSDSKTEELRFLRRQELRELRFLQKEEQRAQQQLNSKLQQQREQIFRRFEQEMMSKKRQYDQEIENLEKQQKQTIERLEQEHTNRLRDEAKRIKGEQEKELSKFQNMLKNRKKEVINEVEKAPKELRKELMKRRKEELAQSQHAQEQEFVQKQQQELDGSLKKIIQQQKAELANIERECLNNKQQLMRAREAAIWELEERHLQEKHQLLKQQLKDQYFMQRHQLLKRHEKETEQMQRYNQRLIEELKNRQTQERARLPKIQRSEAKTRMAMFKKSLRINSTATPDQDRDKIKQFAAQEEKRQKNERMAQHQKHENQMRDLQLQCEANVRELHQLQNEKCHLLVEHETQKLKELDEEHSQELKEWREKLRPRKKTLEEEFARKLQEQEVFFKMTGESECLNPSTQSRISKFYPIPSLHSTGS
Mitogen-activated protein kinase 6 (Homo sapiens), sequence (Q16659 whole entry): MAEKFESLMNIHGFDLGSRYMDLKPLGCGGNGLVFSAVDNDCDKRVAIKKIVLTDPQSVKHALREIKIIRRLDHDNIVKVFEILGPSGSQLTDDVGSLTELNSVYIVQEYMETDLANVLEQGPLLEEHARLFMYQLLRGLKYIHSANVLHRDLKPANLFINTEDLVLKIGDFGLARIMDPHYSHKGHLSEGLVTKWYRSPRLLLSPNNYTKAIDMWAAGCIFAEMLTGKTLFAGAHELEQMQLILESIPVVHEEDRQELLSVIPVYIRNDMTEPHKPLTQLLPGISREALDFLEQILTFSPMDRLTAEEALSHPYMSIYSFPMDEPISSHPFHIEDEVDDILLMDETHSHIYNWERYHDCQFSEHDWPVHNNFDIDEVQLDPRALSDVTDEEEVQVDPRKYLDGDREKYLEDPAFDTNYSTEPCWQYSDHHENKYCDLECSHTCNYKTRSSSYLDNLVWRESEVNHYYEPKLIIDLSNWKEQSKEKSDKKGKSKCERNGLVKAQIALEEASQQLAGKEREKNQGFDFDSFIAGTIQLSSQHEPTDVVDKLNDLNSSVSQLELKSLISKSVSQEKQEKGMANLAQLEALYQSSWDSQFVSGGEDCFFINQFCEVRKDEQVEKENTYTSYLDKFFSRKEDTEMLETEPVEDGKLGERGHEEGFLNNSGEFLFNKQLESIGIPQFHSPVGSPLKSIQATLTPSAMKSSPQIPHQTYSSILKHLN

| Compound | Tm [1] [°C] | Tm [2] [°C] | Tm [3] [°C] | Tm [4] [°C] | Tm [5] [°C] | Tm [6] [°C] | Tm [7] [°C] | Tm [8] [°C] | Activity [9] [%] |
| --- | --- | --- | --- | --- | --- | --- | --- | --- | --- |
| COc1cc(O)c2c(c1)/C=C/CC[C@H](C)C(=O)CCC[C@H](C)OC2=O | < 2 | 2.5 | < 2 | < 2 | < 2 | < 2 | < 2 | < 2 | 1.5 |
| COc1cc2c(c(OC)c1)C(=O)O[C@@H](C)CCCC(=O)[C@@H](C)CC/C=C/2 | < 2 | < 2 | < 2 | < 2 | < 2 | < 2 | < 2 | < 2 | 31.3 |
| COc1cc2c(c(OC)c1)C(=O)O[C@@H](C)CCC[C@@H](O)[C@@H](C)CC/C=C/2 | < 2 | < 2 | < 2 | < 2 | < 2 | < 2 | < 2 | < 2 | – |
| COC1=C2C[C@@H](C)C[C@H](OC)[C@H](O)[C@@H](C)/C=C(\C)[C@H](OC(N)=O)[C@@H](OC)/C=C\C=C(/C)C(=O)NC(=CC1=O)C2=O | < 2 | < 2 | < 2 | < 2 | < 2 | < 2 | < 2 | – | – |
| C[C@H]1CCCC(=O)[C@@H](C)CC/C=C/c2cc(O)cc(O)c2C(=O)O1 | < 2 | 3.5 | < 2 | < 2 | 3.9 | < 2 | < 2 | < 2 | – |
| C[C@H]1CCCC(=O)CCC/C=C/c2cc(O)cc(O)c2C(=O)O1 | < 2 | 4.4 | < 2 | < 2 | 3.6 | < 2 | 2.6 | 2.3 | 5.7 |
| C[C@@H]1C[C@H]2O[C@@H]2/C=C\C=C\C(=O)Cc2c(Cl)c(O)cc(O)c2C(=O)O1 [RADICICOL] | < 2 | < 2 | < 2 | < 2 | 4.6 | < 2 | < 2 | – | – |
